This passage reports Drug metabolism, Stabilty and degraded results from ChEMBL document CHEMBL4665847, “Understanding the Metabolism of Proteolysis Targeting Chimeras (PROTACs): The Next Step toward Pharmaceutical Applications” (J Med Chem, 2020).

Data set [1] has as its target T1, Aldehyde oxidase (Homo sapiens, UniProt Q06278).
T1 sequence (Q06278 whole entry): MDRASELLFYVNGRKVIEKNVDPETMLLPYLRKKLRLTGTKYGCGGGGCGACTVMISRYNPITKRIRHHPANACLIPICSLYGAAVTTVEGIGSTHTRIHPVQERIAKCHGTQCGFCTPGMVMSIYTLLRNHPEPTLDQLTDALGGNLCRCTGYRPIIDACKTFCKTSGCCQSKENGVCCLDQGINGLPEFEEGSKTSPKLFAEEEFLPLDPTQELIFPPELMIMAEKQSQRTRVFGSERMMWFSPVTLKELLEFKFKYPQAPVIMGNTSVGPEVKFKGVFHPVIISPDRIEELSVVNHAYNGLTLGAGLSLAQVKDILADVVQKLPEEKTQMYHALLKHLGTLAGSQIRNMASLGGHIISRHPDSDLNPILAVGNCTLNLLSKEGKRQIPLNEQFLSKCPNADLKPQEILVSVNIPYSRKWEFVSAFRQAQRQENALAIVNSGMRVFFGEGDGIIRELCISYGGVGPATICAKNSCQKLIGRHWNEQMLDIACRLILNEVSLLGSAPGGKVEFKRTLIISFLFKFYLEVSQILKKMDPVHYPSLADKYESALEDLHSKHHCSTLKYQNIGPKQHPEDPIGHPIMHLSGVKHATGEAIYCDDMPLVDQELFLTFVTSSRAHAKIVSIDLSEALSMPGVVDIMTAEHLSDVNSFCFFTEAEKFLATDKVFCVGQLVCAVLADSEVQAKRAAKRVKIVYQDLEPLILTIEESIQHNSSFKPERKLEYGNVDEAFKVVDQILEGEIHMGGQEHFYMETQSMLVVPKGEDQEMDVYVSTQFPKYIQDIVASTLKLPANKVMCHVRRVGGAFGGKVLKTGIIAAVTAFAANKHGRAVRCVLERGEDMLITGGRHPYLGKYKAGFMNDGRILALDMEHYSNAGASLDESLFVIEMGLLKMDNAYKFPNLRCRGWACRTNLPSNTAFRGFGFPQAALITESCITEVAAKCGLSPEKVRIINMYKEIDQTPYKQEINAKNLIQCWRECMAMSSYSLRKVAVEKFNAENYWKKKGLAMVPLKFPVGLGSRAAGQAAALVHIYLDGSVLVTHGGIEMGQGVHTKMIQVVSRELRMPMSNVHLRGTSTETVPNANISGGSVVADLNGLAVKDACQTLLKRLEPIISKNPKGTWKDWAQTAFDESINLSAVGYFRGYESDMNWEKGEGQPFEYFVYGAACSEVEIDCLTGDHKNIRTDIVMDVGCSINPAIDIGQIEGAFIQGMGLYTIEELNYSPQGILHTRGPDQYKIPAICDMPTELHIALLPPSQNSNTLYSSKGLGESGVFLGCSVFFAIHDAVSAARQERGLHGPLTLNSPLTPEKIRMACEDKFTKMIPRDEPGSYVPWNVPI
The data set is described as follows: Metabolic stability in human liver cytosol assessed as AOX1 mediated drug metabolism by measuring amide hydrolysis at 1 uM incubated up to 90 mins in presence of hydralazine by LC-MS/MS analysis. The class given is ADME, subcellular. The settings on record: 1.5 h.

Data set [2] deals with T1, Aldehyde oxidase. The data set is described as follows: Metabolic stability in human liver cytosol assessed as AOX1 mediated drug metabolism by measuring hydroxylation at 1 uM incubated up to 90 mins in absence of hydralazine by LC-MS/MS analysis. The class given is ADME, subcellular. The settings on record: 1.5 h.
The nature of data set [3]: Stability of the compound in PBS at pH 7.4 assessed as compound degradation at 10 uM incubated for 12 hrs by LC-MS analysis. The note with it: buffer, pH 7.4, 12 h. Format: physicochemical. A digest of the protocol: (§1)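 Nonenzymatic stability: 10 mM DMSO stock diluted to 10 μM in PBS, PBS/ACN (1:1), or DMSO; PBS/ACN-DMSO variant dried under nitrogen at 40 °C and redissolved in DMSO. Solutions kept in LC autosampler at 37 °C for 12 h; LC-MS injections at 0, 3, 6 and 12 h tracking remaining parent.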

Data set [4] in a line: Stability of the compound in PBS/ACN assessed as compound degradation at 10 uM measured after 3 hrs by LC-MS analysis. The note with it: buffer. The class given is physicochemical. Put shortly:
as §1

A short description of data set [5]: Stability of compound in PBS/ACN-DMSO assessed as compound degradation at 10 uM measured after 3 hrs by LC-MS analysis. Format: physicochemical. The settings on record: read-out: Drug degradation. Put shortly:
as §1

The nature of data set [6]: Stability of compound in DMSO at 10 uM incubated for 12 hrs by LC-MS analysis. Format: physicochemical. A digest of the protocol:
as §1

A short description of data set [7]: Metabolic stability in cryopreserved human hepatocytes assessed as N-dealkylation at 1 uM incubated for 4 hrs. Format: ADME, cell-based, Hepatocyte.
Data set [8] in a line: Metabolic stability in cryopreserved human hepatocytes assessed as amide hydrolysis at 1 uM incubated for 4 hrs. Format: ADME, cell-based, Hepatocyte.
The nature of data set [9]: Metabolic stability in cryopreserved human hepatocytes assessed as O-dealkylation at 1 uM incubated for 4 hrs. Format: ADME, cell-based, Hepatocyte.
Data set [10] is described as follows: Metabolic stability in cryopreserved human hepatocytes assessed as aliphatic hydroxylation at 1 uM incubated for 4 hrs. Format: ADME, cell-based, Hepatocyte.
Data set [11] in a line: Metabolic stability in cryopreserved human hepatocytes assessed as dehydrogenation at 1 uM incubated for 4 hrs. The class given is ADME, cell-based, Hepatocyte.
The nature of data set [12]: Metabolic stability in cryopreserved human hepatocytes assessed as glucuronidation at 1 uM incubated for 4 hrs. The class given is ADME, cell-based, Hepatocyte.
Data set [13] in a line: Metabolic stability in cryopreserved human hepatocytes assessed as aromatic hydroxylation at 1 uM incubated for 4 hrs. The class given is ADME, cell-based, Hepatocyte.
A short description of data set [14]: Metabolic stability in cryopreserved human hepatocytes assessed as aliphatic carbonylation at 1 uM incubated for 4 hrs. Format: ADME, cell-based, Hepatocyte.

`Cc1ncsc1-c1ccc([C@H](C)NC(=O)[C@@H]2C[C@@H](O)CN2C(=O)[C@@H](NC(=O)CCCCN(C)C(=O)COc2c(-c3csc(N4CCOCC4)n3)ccc(F)c2F)C(C)(C)C)cc1`: the Drug metabolism result on Aldehyde oxidase [1] and at Aldehyde oxidase [2] was “Metabolite_Detected” each time.

For `Cc1sc2c(c1C)C(c1ccc(Cl)cc1)=N[C@@H](CC(=O)NCCCCNC(=O)COc1cccc3c1C(=O)N(C1CCC(=O)NC1=O)C3=O)c1nnc(C)n1-2` (some centres not stated), the Stabilty result in data set [3] is given as “Unstable”; in data set [4], “Unstable”; in data set [6], “Stable”. The degraded at 3 h, 10 µM in [5] stood at 10%.

Turning to `O=C(COc1cccc2c1C(=O)N(C1CCC(=O)NC1=O)C2=O)NCCCCCCCCNC(=O)COc1c(-c2csc(N3CCOCC3)n2)ccc(F)c1F` (configuration not stated), the Drug metabolism entry in data set [7], in data set [8] and in data set [9] was “Metabolite_Detected” throughout.

With `O=C(COc1cccc2c1C(=O)N(C1CCC(=O)NC1=O)C2=O)NCCOCCOCCNC(=O)COc1c(-c2csc(N3CCOCC3)n2)ccc(F)c1F` (configuration not stated), the Drug metabolism result in data set [10], in data set [8] and in [9] was “Metabolite_Detected” throughout.

On to `Nc1cccc2c1C(=O)N(C1CCC(=O)NC1=O)C2=O` (configuration not stated) [POMALIDOMIDE], for which, in data set [8], the Drug metabolism entry is reported as “Metabolite_Detected”.

`O=C(COc1c(-c2csc(N3CCOCC3)n2)ccc(F)c1F)NCCOCCOCCNc1cccc2c1C(=O)N(C1CCC(=O)NC1=O)C2=O` (configuration not stated): the Drug metabolism entry in [7], in data set [8] and in data set [9] was “Metabolite_Detected” each time.

`Cc1ncsc1-c1ccc([C@H](C)NC(=O)[C@@H]2C[C@@H](O)CN2C(=O)[C@@H](NC(=O)COCCOCCNC(=O)COc2c(-c3csc(N4CCOCC4)n3)ccc(F)c2F)C(C)(C)C)cc1`: the Drug metabolism entry in [11], in data set [8], in [9] and in data set [12] was “Metabolite_Detected” throughout.

For `Cc1sc2c(c1C)C(c1ccc(Cl)cc1)=N[C@@H](CC(=O)NCCCCCCCCNc1cccc3c1C(=O)N(C1CCC(=O)NC1=O)C3=O)c1nnc(C)n1-2` (some centres not stated), the Drug metabolism result in [7], in [10] and in data set [11] was “Metabolite_Detected” in each case.

For `Cc1sc2c(c1C)C(c1ccc(Cl)cc1)=N[C@@H](CC(=O)O)c1nnc(C)n1-2`, the Drug metabolism entry in data set [10] is recorded as “Metabolite_Detected”.

Take `O=C(COc1c(-c2csc(N3CCOCC3)n2)ccc(F)c1F)NCCCCCCCCNc1cccc2c1C(=O)N(C1CCC(=O)NC1=O)C2=O` (configuration not stated): the Drug metabolism entry in [7], in data set [10], in data set [8] and in [9] was “Metabolite_Detected” in each case.

Turning to `Oc1c(-c2csc(N3CCOCC3)n2)ccc(F)c1F`, the Drug metabolism result in [10], in data set [9] and in data set [12] was “Metabolite_Detected” in each case.

In the case of `Cc1ncsc1-c1ccc([C@H](C)NC(=O)[C@@H]2C[C@@H](O)CN2C(=O)[C@@H](NC(=O)CCCCNC(=O)COc2c(-c3csc(N4CCOCC4)n3)ccc(F)c2F)C(C)(C)C)cc1`, the Drug metabolism entry at Aldehyde oxidase [1] and on Aldehyde oxidase [2] was “Metabolite_Detected” throughout.

With `Cc1ncsc1-c1ccc([C@H](C)NC(=O)[C@@H]2C[C@@H](O)CN2C(=O)[C@@H](N)C(C)(C)C)cc1`, the Drug metabolism result in data set [7], in [10], in data set [13] and in [14] was “Metabolite_Detected” in each case.
